# The list is not random: actives were taken first. Their share in the collection is about 4.1%.
# Mdm2 MdmX PPI: inhibitors of human Mdm2-MdmX association, primary screen, cell-based, luminescence, split luciferase, SaOS-2, uHTS. 330,000 compounds, 3% hits. Protein Mdm4 (Homo sapiens) + E3 ubiquitin-protein ligase Mdm2 (Homo sapiens), …. AID 485346, 2010. SaOS-2 split-luciferase Mdm2/MdmX complementation. inhibition, % at 8 µM;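 active means inhibition of at least 50% at 8 µM in the primary screen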
# XBP1 UPR activ: activators of adaptive XBP1 UPR arm, primary screen, cell-based, CHO-XBP1 luciferase reporter, luminescence, uHTS | activation, % at 20 µM | 330,000 compounds, 0.33% hits | AID 463104, 2010 | IRE1-XBP1 UPR activation; percent of tunicamycin response, DMSO as zero;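 active means versus positive control, 20 µM dose yields 30% or more activation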;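 further: 100% = tunicamycin at 10 µg/mL and 0% = DMSO only wells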
#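 Assay system: IRE1-XBP1 luciferase reporter CHO line. Input: 1000 cells/well. Buffer or medium: F12 with 10% serum. Doses: 20 µM, 1% DMSO. Times: overnight seeding at 37 °C, 6 h compound treatment at 37 °C. Technique: Steady-Glo luciferase glow luminescence, 10 min after reagent addition.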
# UPR CHOP act: activators of apoptotic CHOP UPR arm, primary screen, cell-based, CHO-CHOP luciferase reporter, luminescence, uHTS. UPR activation; percent of tunicamycin response over DMSO baseline. activation, % at 10 µM. 330,000 compounds, 0.34% hits. AID 449763, 2010;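 active means at 10 µM dose, activation of 40% or more, normalized to positive control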;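 further: 100% = tunicamycin at 10 µg/mL and 0% = DMSO alone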
#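 Assay system: CHO-CHOP cells, stable luciferase reporter of PERK-eIF2a-CHOP signalling / Buffer or medium: F12 plus 10% serum / Compound dosing: one dose, 10 µM in 0.5% DMSO / Times: 6 h compound treatment, 37 °C / Technique: luciferase luminescence / Read-out: % reporter activation, DMSO baseline versus tunicamycin full activation / Benchmarks: tunicamycin and DMSO controls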
# UBC13 inh: UBC13 polyubiquitin chain formation inhibitors, primary screen, biochemical, TR-FRET, uHTS. Ubiquitin-conjugating enzyme E2 N (Homo sapiens), P61088. inhibition, % at 20 µM. 330,000 compounds, 0.47% hits; in the data active means inhibition above about 45%, passing the limit was not always enough
# Apaf1 inhib: inhibitors of human Apaf-1 apoptosome, primary screen, biochemical, DEVD-Rh110 fluorescence, uHTS | Apoptotic protease-activating factor 1 (Homo sapiens), O14727 | reconstituted apoptosome caspase-3 activity | inhibition, % at 20 µM | 330,000 compounds, 0.71% hits | AID 489030, 2010; active means inhibition of at least 40% at 20 µM;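 further: plate controls were DMSO wells for no effect and DEVD-CHO caspase inhibitor wells for full effect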
# Target sequence (O14727 whole entry, looked up): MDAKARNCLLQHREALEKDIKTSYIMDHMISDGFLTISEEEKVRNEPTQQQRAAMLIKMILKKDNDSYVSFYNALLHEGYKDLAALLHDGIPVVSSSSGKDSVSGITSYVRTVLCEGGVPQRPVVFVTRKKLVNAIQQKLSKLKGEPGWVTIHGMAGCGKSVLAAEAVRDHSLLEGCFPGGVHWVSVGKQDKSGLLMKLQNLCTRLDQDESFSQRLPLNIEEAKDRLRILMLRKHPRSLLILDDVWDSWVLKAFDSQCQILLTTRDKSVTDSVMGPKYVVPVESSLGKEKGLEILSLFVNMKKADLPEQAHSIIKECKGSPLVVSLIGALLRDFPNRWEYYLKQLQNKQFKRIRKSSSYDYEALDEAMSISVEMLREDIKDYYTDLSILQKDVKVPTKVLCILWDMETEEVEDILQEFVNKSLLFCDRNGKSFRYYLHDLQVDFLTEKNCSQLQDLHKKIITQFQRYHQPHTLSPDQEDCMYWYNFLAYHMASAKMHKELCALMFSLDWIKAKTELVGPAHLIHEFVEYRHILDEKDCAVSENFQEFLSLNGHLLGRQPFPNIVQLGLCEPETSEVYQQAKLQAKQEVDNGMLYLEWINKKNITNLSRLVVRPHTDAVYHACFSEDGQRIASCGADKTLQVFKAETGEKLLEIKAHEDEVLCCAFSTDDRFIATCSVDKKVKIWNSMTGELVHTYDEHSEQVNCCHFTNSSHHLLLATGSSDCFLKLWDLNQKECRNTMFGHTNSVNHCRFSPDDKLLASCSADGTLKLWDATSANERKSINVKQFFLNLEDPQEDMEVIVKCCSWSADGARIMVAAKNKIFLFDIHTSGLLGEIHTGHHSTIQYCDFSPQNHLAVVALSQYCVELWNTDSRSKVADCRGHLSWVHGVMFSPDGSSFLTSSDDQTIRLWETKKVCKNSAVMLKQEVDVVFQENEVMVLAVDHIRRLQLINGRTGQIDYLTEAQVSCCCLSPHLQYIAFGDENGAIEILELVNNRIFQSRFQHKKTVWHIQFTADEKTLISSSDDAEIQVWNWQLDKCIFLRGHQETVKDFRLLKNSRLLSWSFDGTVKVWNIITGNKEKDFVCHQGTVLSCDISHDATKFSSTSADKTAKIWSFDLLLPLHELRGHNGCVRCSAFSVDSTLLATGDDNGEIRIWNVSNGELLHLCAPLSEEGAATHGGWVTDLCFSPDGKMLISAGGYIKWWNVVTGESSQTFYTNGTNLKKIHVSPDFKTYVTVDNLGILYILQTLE
#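 Material: biochemical Apaf-1 apoptosome reconstitution. Medium: Hepes buffer, pH 7.5. Also added: cytochrome c activation, bis-DEVD rhodamine 110 substrate. Timing: 30 min compound preincubation, 50 min activation, room temperature. Measured by: rhodamine 110 fluorescence at Ex 480/Em 540 nm.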
# * hit, by the source's call.
SMILES,Mdm2 MdmX PPI,XBP1 UPR activ,UPR CHOP act,UBC13 inh,Apaf1 inhib
Cc1cc(OCCCCOc2ccc(S(N)(=O)=O)c(C)c2)ccc1S(N)(=O)=O,20,0,-1,5,10
O=c1cc(CN2CCN(Cc3ccccc3)CC2)c2ccc(O)c(O)c2o1,11,63*,4,-2,4
O=C(NNC(=O)C1CC(c2cccs2)=NO1)NC1CCCCC1 (stereo unspecified),9,1,0,-13,0
Cc1ccc(C(=O)c2c3ccc(N)cc3nn2CCC(N)=O)cc1,8,2,1,-87,82*
O=C(c1cccc(S(=O)(=O)N2CCN(c3ccc(F)cc3)CC2)c1)N1CCCCCCC1,21,-4,1,28,42*
COCCn1c(N)c(C(=O)NCc2cccs2)c2nc3ccccc3nc21,2,2,3,21,95*
C#CCOCCOCCOCCNc1nc(N2CCN(C(=O)CCCCCCCCCCNC(=O)[C@H]([C@@H](C)CC)n3cc(CCCCN=C(N)N)nn3)CC2)nc(N2CCN(C(=O)CCCCCCCCCCNC(=O)[C@H](CCCCN)n3cc(C[C@@H](C)CC)nn3)CC2)n1,49,39*,17,122*,55*
Cc1nc2sccn2c(=O)c1CCN1CCC(=C(c2ccccc2)c2ccc(F)cc2)CC1,-4,-5,-1,29,42*
NC(=S)N=Nc1c(O)[nH]c2ccc(F)cc12,-8,-2,1,50*,7
CCCCN(CC)CCNC(=O)c1cc2c(-c3ccccc3F)nn(C)c2s1,32,1,0,38,12
CCCn1c(=O)c(C(=O)Nc2ccccc2)c(O)c2ccccc21,-5,3,4,5,1
COc1ccc(-c2ccc(OC)c([C@H]3[C@H]4C=CC[C@@H](C)[C@@H]4C(=O)N3Cc3ccccc3)c2)cc1C,12,0,1,-22,22
Nc1ccc(S(=O)(=O)NNC(=O)C(=O)NNc2ccccn2)cc1,-11,3,-1,93*,-7
CC(C)(C)c1ccc(OCC(=O)Nc2ccncc2)cc1,7,-1,0,6,-3
COc1cc(OC)c2ccc(=O)oc2c1C(CCN1CCCC(C)C1)c1ccc(N(C)C)cc1 (stereo unspecified),0,-1,4,18,7
N#Cc1c2c(c(-n3cnc4ccccc43)n3c1nc1ccccc13)CCC2,-10,-4,-2,0,45*
O=S(=O)(c1ccccc1Br)N1CCC(O)(c2cccnc2)CC1,-3,0,0,1,13
O=C(CSCC(=O)Nc1nc(-c2ccc3c(c2)OCO3)cs1)Nc1nccs1,5,3,3,4,11
O=c1ccc(-c2ccc([N+](=O)[O-])cc2)nn1-c1ccccc1,10,4,-2,-11,-6
CCOC(=O)NNc1ccc2nonc2c1[N+](=O)[O-],7,0,1,-82,96*
Cc1cccc(C(C(=O)NC2CCCC2)N(C(=O)c2csnn2)C2CCCC2)c1 (stereo unspecified),-3,-3,3,-1,9
Cc1ccc(-c2noc(CCC(=O)N3CCN(c4cccc(C(F)(F)F)c4)CC3)n2)cc1,26,-6,1,-8,42*
N#CCCN(C(=O)COC(=O)C12CC3CC(CC(O)(C3)C1)C2)c1ccc(F)cc1,-23,-1,-2,14,43*
CC1(C)Cc2c(sc(NC(=O)COc3ccc(Cl)cc3)c2C#N)C(C)(C)N1,10,5,0,7,7
CCC(C)NC(=O)Nc1ccc(Br)cc1 (stereo unspecified),-6,-1,3,0,5
SMILES,Mdm2 MdmX PPI,XBP1 UPR activ,UPR CHOP act,UBC13 inh,Apaf1 inhib
COCC(C)n1c(SC(C)C(=O)NC2CCCCC2C)nc2ccccc2c1=O (stereo unspecified),7,-2,4,6,14
C1=CC2c3ccccc3NC(c3ccncc3)C2C1 (stereo unspecified),20,9,0,-20,49*
CCCCN(Cc1ccccc1)c1ncnc2nc[nH]c12,-12,0,5,47*,12
O=C(NCc1ccccn1)C(=O)Nc1cccc2ccccc12,14,3,0,6,-3
O=C1C2CC=CCC2C(=O)N1c1n[nH]c(Cc2ccccc2)n1 (stereo unspecified),1,1,0,4,-16
O=C(OCC(=O)N1CCC(c2ccccc2)=N1)c1ccc([N+](=O)[O-])s1,1,-1,4,-12,52*
COc1ccc(-n2nc(C(=O)NCC(=O)NC3CCCCCC3)c3ccccc3c2=O)c(OC)c1,0,-1,-1,9,48*
CN(C)CCCNC(=O)/C(=C\c1ccc(-c2cccc([N+](=O)[O-])c2)o1)NC(=O)c1ccccc1,35,-1,1,29,13
CC1=NN(c2ccccc2)C(=O)/C1=C/c1ccc(-c2ccc(C)c(C(=O)O)c2)o1,12,-2,-1,-71,68*
CCCCCCN(C(=O)CCCCCN1C(=O)NC(c2ccc(-c3ccccc3)cc2)C(C(=O)OCc2ccccc2)=C1C)C(C(=O)NCCCC)c1cccc(C(=O)OC)c1 (stereo unspecified),2,-1,2,-28,79*
COC(=O)Cn1c(=NC(=O)c2nc3ccccc3s2)sc2cc(S(C)(=O)=O)ccc21,33,42*,2,17,7
CCC(C)(C)n1nnnc1C(c1ccc(O)c(OC)c1)N1CCc2ccccc2C1 (stereo unspecified),10,-5,42*,9,-6
COc1cc(NC(=O)CN2C(=O)c3ccccc3S2(=O)=O)c(OC)cc1Cl,-10,0,2,1,-2
Cc1ccc(/C=N/NC(=O)c2cc(-c3ccncc3)nc3ccccc23)o1,48,11,0,-7,0
COc1ccc(C(=O)Nn2c(SCc3ccc([N+](=O)[O-])cc3)nc3ccccc3c2=O)cc1,46,-10,-3,6,18
CC(=O)c1ccc(NC(=O)c2ccc3nc(-c4ccco4)c(-c4ccco4)nc3c2)cc1,15,-3,0,28,52*
Nc1cc(N2CCCC2)c(Cl)cc1[N+](=O)[O-],26,-1,2,-16,43*
COc1ccc(NC(=O)c2cc(-c3ccccn3)nc3ccccc23)c(OC)c1,12,-1,2,10,1
Cc1ccc(C)c(NC(=S)Nc2cccc3cnccc23)c1,36,0,-3,-73,96*
C#CCOCCOCCOCCNc1nc(N2CCN(C(=O)[C@H](Cc3cc4ccccc4[nH]3)n3cc(C(N)CC(C)C)nn3)CC2)nc(N2CCN(C(=O)[C@H](CCC(=O)O)n3cc(C(N)[C@H](C)CC)nn3)CC2)n1 (stereo partly specified),9,-1,0,-5,1
Cc1cccc(CS(=O)(=O)Cc2ccc(C(=O)NC3CCCCCC3)o2)c1,0,-5,2,7,6
O=C(CN1CCCCCC1)Nc1ccc(Cl)cn1,8,-4,0,-7,-2
